Laboratory results reported in ChEMBL document CHEMBL5674880 (PLoS One, 2018).
pIC50: −log10 of the molar value.

Legend:
Type in all cases: functional, cell-based
[1] = tested on: CWR22R; assay: Antiproliferative activity against human 22Rv1 cells after 10 days; details: 22Rv1, 240 h
How it was run: (§1)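 Tested as part of a 240-line cancer cell panel (Eurofins Oncopanel); all lines were mycoplasma-negative and STR-verified. Cells were exposed to a compound concentration series in 2D culture for 10 days. The highest concentration was 10 μM or 25 μM, depending on the inhibitor. Antiproliferative IC50 was derived from the mean of three biological replicates.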

[2] = tested on: 769-P; assay: Antiproliferative activity against human 769-P cells after 10 days; details: 240 h; how it was run: as §1
[3] = tested on: 786-0; assay: Antiproliferative activity against human 786-0 cells after 10 days; details: 786-0, 240 h; how it was run: as §1
[4] = tested on: A 172; assay: Antiproliferative activity against human A-172 cells after 10 days; details: A 172, 240 h; how it was run: as §1
[5] = tested on: A204; assay: Antiproliferative activity against human A204 cells after 10 days; details: A204, 240 h; how it was run: as §1
[6] = tested on: A-431; assay: Antiproliferative activity against human A-431 cells after 10 days; details: A-431, 240 h; how it was run: as §1
[7] = tested on: ACHN; assay: Antiproliferative activity against human ACHN cells after 10 days; details: 240 h; how it was run: as §1
[8] = Antiproliferative activity against human BC1 cells after 10 days; details: BC1, 240 h; how it was run: as §1
[9] = tested on: BXPC-3; assay: Antiproliferative activity against human BXPC-3 cells after 10 days; details: BXPC-3, 240 h; how it was run: as §1
[10] = tested on: C-33-A; assay: Antiproliferative activity against human C-33-A cells after 10 days; details: 240 h; how it was run: as §1
[11] = tested on: CAL-62; assay: Antiproliferative activity against human CAL-62 cells after 10 days; details: CAL-62, 240 h; how it was run: as §1
[12] = tested on: CFPAC-1; assay: Antiproliferative activity against human CFPAC-1 cells after 10 days; details: CFPAC-1, 240 h; how it was run: as §1
[13] = tested on: CGTH-W-1; assay: Antiproliferative activity against human CGTH-W-1 cells after 10 days; details: CGTH-W-1, 240 h; how it was run: as §1
[14] = tested on: CHL-1; assay: Antiproliferative activity against human CHL-1 cells after 10 days; details: CHL-1, 240 h; how it was run: as §1
[15] = tested on: DB; assay: Antiproliferative activity against human DB cells after 10 days; details: 240 h
How it was run: (§2)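 10-day 2D proliferation screen of a broad cancer cell panel (about 240 lines, Eurofins Oncopanel). All lines were mycoplasma negative and STR verified. Compounds were dosed up to a top concentration of 10 μM or 25 μM, depending on the inhibitor. Anti-proliferative IC50 values are the average of three biological replicates.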

[16] = tested on: DMS-53; assay: Antiproliferative activity against human DMS-53 cells after 10 days; details: DMS-53, 240 h; how it was run: as §2
[17] = tested on: G-402; assay: Antiproliferative activity against human G-402 cells after 10 days; details: G-402, 240 h; how it was run: as §2
[18] = tested on: HCT-116; assay: Antiproliferative activity against human HCT-116 cells after 10 days; details: HCT-116, 240 h; how it was run: as §2
[19] = tested on: HMCB cell line; assay: Antiproliferative activity against human HMCB cells after 10 days; details: 240 h; how it was run: as §2
[20] = tested on: HOS; assay: Antiproliferative activity against human HOS cells after 10 days; details: 240 h; how it was run: as §2
[21] = tested on: Hs 294T; assay: Antiproliferative activity against human Hs 294T cells after 10 days; details: 240 h; how it was run: as §2
[22] = tested on: Hs-578T; assay: Antiproliferative activity against human Hs 578T cells after 10 days; details: 240 h; how it was run: as §2
[23] = tested on: Hs 695T; assay: Antiproliferative activity against human Hs 695T cells after 10 days; details: 240 h; how it was run: as §2
[24] = tested on: Hs746T; assay: Antiproliferative activity against human Hs746T cells after 10 days; details: 240 h; how it was run: as §2
[25] = tested on: HT; assay: Antiproliferative activity against human HT cells after 10 days; details: 240 h; how it was run: as §2
[26] = tested on: HT-1376; assay: Antiproliferative activity against human HT-1376 cells after 10 days; details: HT-1376, 240 h; how it was run: as §2
[27] = tested on: JEG-3; assay: Antiproliferative activity against human JEG-3 cells after 10 days; details: JEG-3, 240 h
How it was run: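 Cell lines run in the Eurofins Oncopanel broad cancer panel, all mycoplasma-negative and STR-verified. Cells were exposed to a compound concentration series in a 10-day proliferation assay, and an anti-proliferative IC50 was derived. Values are the mean of three biological replicates.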

[28] = tested on: MES-SA; assay: Antiproliferative activity against human MES-SA cells after 10 days; details: 240 h
How it was run: (§3)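 Broad cancer cell line panel (Eurofins Oncopanel, about 240 lines; mycoplasma negative, STR verified) grown in 2D culture and exposed to compound in a 10-day proliferation assay. The top concentration was 10 μM for the SMYD2 inhibitor series and 25 μM for the SMYD3 inhibitor. The proliferative IC50 is taken from concentration-response data, each value the mean of three biological replicates.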

[29] = tested on: MeWo; assay: Antiproliferative activity against human MeWo cells after 10 days; details: 240 h; how it was run: as §3
[30] = tested on: MIA PaCa-2; assay: Antiproliferative activity against human Mia PaCa-2 cells after 10 days; details: MIA PaCa-2, 240 h; how it was run: as §3
[31] = tested on: MOLT-3; assay: Antiproliferative activity against human MOLT-3 cells after 10 days; details: MOLT-3, 240 h; how it was run: as §3
[32] = Antiproliferative activity against human MT-3 cells after 10 days; details: MT-3, 240 h; how it was run: as §3
[33] = tested on: NALM-6; assay: Antiproliferative activity against human NALM-6 cells after 10 days; details: NALM-6, 240 h; how it was run: as §3
[34] = tested on: NCI-H661; assay: Antiproliferative activity against human NCI-H661 cells after 10 days; details: NCI-H661, 240 h; how it was run: as §3
[35] = Antiproliferative activity against human OCUG-1 cells after 10 days; details: OCUG-1, 240 h; how it was run: as §3
[36] = tested on: OE19; assay: Antiproliferative activity against human OE19 cells after 10 days; details: OE19, 240 h; how it was run: as §3
[37] = tested on: PANC-1; assay: Antiproliferative activity against human PANC-1 cells after 10 days; details: PANC-1, 240 h; how it was run: as §3
[38] = tested on: Raji; assay: Antiproliferative activity against human Raji cells after 10 days; details: 240 h
[39] = tested on: RPMI-6666; assay: Antiproliferative activity against human RPMI-6666 cells after 10 days; details: RPMI-6666, 240 h
[40] = tested on: SCC-25; assay: Antiproliferative activity against human SCC-25 cells after 10 days; details: SCC-25, 240 h
[41] = tested on: SCC-4; assay: Antiproliferative activity against human SCC-4 cells after 10 days; details: SCC-4, 240 h
[42] = tested on: SCC-9; assay: Antiproliferative activity against human SCC-9 cells after 10 days; details: SCC-9, 240 h
[43] = tested on: SH-4; assay: Antiproliferative activity against human SH-4 cells after 10 days; details: SH-4, 240 h
[44] = tested on: SK-MEL3; assay: Antiproliferative activity against human SK-MEL3 cells after 10 days; details: SK-MEL3, 240 h
[45] = tested on: SK-OV-3; assay: Antiproliferative activity against human SK-OV-3 cells after 10 days; details: SK-OV-3, 240 h
[46] = tested on: SNU-16; assay: Antiproliferative activity against human SNU-16 cells after 10 days; details: SNU-16, 240 h
[47] = tested on: SW13; assay: Antiproliferative activity against human SW13 cells after 10 days; details: SW13, 240 h
[48] = tested on: SW-620; assay: Antiproliferative activity against human SW620 cells after 10 days; details: SW-620, 240 h
[49] = tested on: SW900; assay: Antiproliferative activity against human SW900 cells after 10 days; details: SW900, 240 h
[50] = tested on: YAPC; assay: Antiproliferative activity against human YAPC cells after 10 days; details: 240 h

Cc1cn(CCN2CCN(c3ccccc3-c3cc(C#N)cc(C(=O)NCCCN4CCCC4)c3)CC2)c2ccccc12
pIC50 [1]: 5.97
pIC50 [2]: 5.56
pIC50 [3]: 5.68
pIC50 [4]: 5.71
pIC50 [5]: 5.87
pIC50 [6]: 5.20
pIC50 [7]: 5.49
pIC50 [8]: 5.44
pIC50 [9]: 5.54
pIC50 [10]: 5.49
pIC50 [11]: 5.68
pIC50 [12]: 5.83
pIC50 [13]: 5.54
pIC50 [14]: 5.59
pIC50 [15]: 5.93
pIC50 [16]: 5.50
pIC50 [17]: 5.66
pIC50 [18]: 5.58
pIC50 [19]: 5.54
pIC50 [20]: 5.67
pIC50 [21]: 5.61
pIC50 [22]: 5.21
pIC50 [23]: 5.18
pIC50 [24]: 5.37
pIC50 [25]: 5.71
pIC50 [26]: 5.63
pIC50 [27]: 5.82
pIC50 [28]: 5.64
pIC50 [29]: 5.70
pIC50 [30]: 5.69
pIC50 [31]: 5.87
pIC50 [32]: 5.91
pIC50 [33]: 5.94
pIC50 [34]: 5.47
pIC50 [35]: 5.63
pIC50 [36]: 5.60
pIC50 [37]: 5.54
pIC50 [38]: 5.80
pIC50 [39]: 5.54
pIC50 [40]: 5.60
pIC50 [41]: 5.44
pIC50 [42]: 5.93
pIC50 [43]: 5.94
pIC50 [44]: 5.86
pIC50 [45]: 5.53
pIC50 [46]: 6.00
pIC50 [47]: 5.57
pIC50 [48]: 5.51
pIC50 [49]: 5.49
pIC50 [50]: 5.54

O=C(NC1CN(Cc2cnn(Cc3ccccc3)c2)C1)c1cn(C2CC2)nn1
pIC50 [1]: < 5.00
pIC50 [2]: < 5.00
pIC50 [3]: < 5.00
pIC50 [4]: < 5.00
pIC50 [5]: < 5.00
pIC50 [6]: < 5.00
pIC50 [7]: < 5.00
pIC50 [8]: < 5.00
pIC50 [9]: < 5.00
pIC50 [10]: < 5.00
pIC50 [11]: < 5.00
pIC50 [12]: < 5.00
pIC50 [13]: < 5.00
pIC50 [14]: < 5.00
pIC50 [15]: 6.18
pIC50 [16]: < 5.00
pIC50 [17]: < 5.00
pIC50 [18]: < 5.00
pIC50 [19]: < 5.00
pIC50 [20]: < 5.00
pIC50 [21]: < 5.00
pIC50 [22]: < 5.00
pIC50 [23]: < 5.00
pIC50 [24]: < 5.00
pIC50 [25]: < 5.00
pIC50 [26]: < 5.00
pIC50 [27]: < 5.00
pIC50 [28]: < 5.00
pIC50 [29]: < 5.00
pIC50 [30]: < 5.00
pIC50 [31]: < 5.00
pIC50 [32]: < 5.00
pIC50 [33]: < 5.00
pIC50 [34]: < 5.00
pIC50 [35]: < 5.00
pIC50 [36]: < 5.00
pIC50 [37]: < 5.00
pIC50 [38]: < 5.00
pIC50 [39]: < 5.00
pIC50 [40]: < 5.00
pIC50 [41]: < 5.00
pIC50 [42]: < 5.00
pIC50 [43]: < 5.00
pIC50 [44]: < 5.00
pIC50 [45]: < 5.00
pIC50 [46]: < 5.00
pIC50 [47]: < 5.00
pIC50 [48]: < 5.00
pIC50 [49]: < 5.00
pIC50 [50]: < 5.00
